In ChEMBL document CHEMBL3286121, “Synthesis of 5-methyl phenanthridium derivatives: a new class of human DOPA decarboxylase inhibitors” (Bioorg Med Chem Lett, 2014):

Target: T1, Aromatic-L-amino-acid decarboxylase (Homo sapiens, UniProt P20711)
T1 sequence (P20711 whole entry): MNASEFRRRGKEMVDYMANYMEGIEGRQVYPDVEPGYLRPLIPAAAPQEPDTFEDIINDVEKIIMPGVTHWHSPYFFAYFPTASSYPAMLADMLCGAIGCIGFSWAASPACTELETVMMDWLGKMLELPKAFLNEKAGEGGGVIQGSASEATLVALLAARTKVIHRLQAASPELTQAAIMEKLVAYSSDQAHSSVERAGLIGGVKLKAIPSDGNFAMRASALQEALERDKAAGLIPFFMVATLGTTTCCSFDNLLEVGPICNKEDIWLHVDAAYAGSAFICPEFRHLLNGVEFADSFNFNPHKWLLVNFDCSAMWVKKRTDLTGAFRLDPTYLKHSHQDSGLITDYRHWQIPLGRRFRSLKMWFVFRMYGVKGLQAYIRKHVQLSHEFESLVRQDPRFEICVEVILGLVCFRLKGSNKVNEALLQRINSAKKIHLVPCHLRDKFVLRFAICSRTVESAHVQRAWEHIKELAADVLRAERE
Experiment: Inhibition of recombinant human DOPA decarboxylase assessed as inhibition of dopamine production after 30 mins by HPLC method; call rule not given here
Summary of the method: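 Recombinant human enzyme reacted with L-DOPA (1 mM final) and PLP cofactor in pH 6.8 buffer, enzyme […] final, with or without compound, 37 °C for 30 min; stopped by heating at 100 °C for 2 min. Dopamine formed quantified by HPLC, 0.2% formic acid/methanol 9:1 eluent, UV 280 nm. IC50 from dose-response curves, 6 concentrations, each in duplicate.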

Structure (SMILES)	IC50 (read-out: IC50) [µM]	IC50
COc1cc2c[n+](C)c3c4cc5c(cc4ccc3c2cc1OC)OCO5 [NITIDINE]	1340	–
COc1ccc2c(c[n+](C)c3c4cc5c(cc4ccc23)OCO5)c1OC [CHELERYTHRINE]	1280	–
CN1Cc2c(ccc3c2OCO3)-c2ccc3cc4c(cc3c21)OCO4 [DIHYDROSANGUINARINE]	–	Not Active
C[n+]1cc2ccccc2c2ccccc21	400	–
COc1cc2c[n+](C)c3ccccc3c2cc1OC	3500	–
COc1ccc2cc3[n+](cc2c1OC)CCc1cc2c(cc1-3)OCO2 [BERBERINE]	–	Not Active
C[n+]1cc2c3c(ccc2c2ccc4cc5c(cc4c21)OCO5)OCO3 [SANGUINARIUM CHLORIDE]	200	–

More lines, main results first:

IC50 (read-out: IC50) [µM]	Structure (SMILES)	IC50
950	COc1ccc2c(c1)c[n+](C)c1ccccc21	–
120	COc1ccc2c(c1)c[n+](C)c1ccc(O)cc21	–
1490	COc1cc2c[n+](C)c3ccc(C)cc3c2cc1OC	–
2690	COc1cc2c[n+](C)c3ccc(F)cc3c2cc1OC	–
190	COc1ccc2c(c1)c[n+](C)c1ccc(OC)cc21	–
930	COc1ccc2c(c1)c[n+](C)c1ccc(Cl)cc21	–
600	COc1ccc2c(c1)c[n+](C)c1ccc(C)cc21	–
1170	COc1ccc2c(c1)c1cc(OC)c(OC)cc1c[n+]2C	–
570	COc1ccc2c(c1)c[n+](C)c1ccc(F)cc21	–
1390	COc1cc2c[n+](C)c3ccc(Cl)cc3c2cc1OC	–
